Screening results deposited in PubChem by Johns Hopkins Ion Channel Center.
The list is not random: actives were taken first. Their share in the collection is about 3.5%.
MrgX1 antagonist = antagonists of human MrgX1 receptor, primary screen, HEK293 cells, Fluo-4 calcium flux; Mas-related G-protein coupled receptor member X1 (Homo sapiens), Q96LB2; BAM8-22 antagonism; hits give low values; B-score at 10 µM; hit rate 1.3% among 310,000;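 active = calcium-response B-score plate-corrected more than 3 library SD below zero, starting fluorescence within 5 deviations, no agonist response on first addition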;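 note: peak minus trough fluorescence over baseline after final BAM8-22 challenge near maximal dose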
Target sequence (Q96LB2 whole entry, looked up): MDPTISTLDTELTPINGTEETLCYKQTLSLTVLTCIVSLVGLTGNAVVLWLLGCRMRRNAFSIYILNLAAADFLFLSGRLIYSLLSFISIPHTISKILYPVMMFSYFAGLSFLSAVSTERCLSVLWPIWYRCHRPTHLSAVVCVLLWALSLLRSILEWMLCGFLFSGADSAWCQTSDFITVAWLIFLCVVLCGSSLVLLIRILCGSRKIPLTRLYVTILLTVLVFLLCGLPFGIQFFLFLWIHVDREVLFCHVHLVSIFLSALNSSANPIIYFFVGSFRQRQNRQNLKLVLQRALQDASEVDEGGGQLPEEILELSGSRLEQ
RGS4 pot = RGS4 potentiators or activators, primary screen, cell-based, HEK293 M3R inducible RGS4, calcium flux; carbachol calcium flux Fluo4; hits give low values; B-score at 10 µM; hit rate 0.92% among 310,000;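 active = B-score of the integrated calcium signal more than 4 SD below the library mean, with starting fluorescence not abnormally high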;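 note: negative B-score means reduced calcium response which marks RGS4 activation or potentiation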
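Also added: carbachol at ECmax as muscarinic agonist stimulus; Assay system: HEK293 cells with stable M3R and inducible RGS4; Timing: overnight RGS4 induction, 30 min dye load 37 °C, 20 min compound RT; Measured by: Fluo4-AM (2 µM) calcium-flux fluorescence, kinetic read.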
MrgX1 ag = agonists of human MrgX1 receptor, primary screen, HEK293 cells, Fluo-4 calcium flux. AID 588627, 2011. Fluo-4 calcium fluorescence, agonist mode; hits give high values. hit rate 0.44% among 310,000. B-score at 10 µM. Mas-related G-protein coupled receptor member X1 (Homo sapiens), Q96LB2;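 active = calcium response B-score plate-corrected fluorescence ratio at least 3 library SD, with starting fluorescence B-score inside 5 SD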
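System – MrgX1-expressing HEK293 cells · Incubation – cells plated overnight, dye loaded 0.5 h 37 °C, 0.5 h room temperature · Technique – kinetic Fluo-4 NW fluorescence of intracellular calcium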
RGS4 block = RGS4 inhibitors, primary screen, cell-based, HEK293 M3R inducible RGS4, calcium flux. Regulator of G-protein signaling 4 (Homo sapiens), P49798. Fluo-4 calcium flux; hits give high values; triggered by carbachol at its EC20. B-score at 10 µM. hit rate 0.45% among 310,000. AID 463165, 2010;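 active = B-score, a plate-corrected calcium signal, over three deviations above library mean, with baseline fluorescence within five deviations of library mean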;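 note: RGS4 expression induced by doxycycline in cells with stable M3 receptor; B-score is computed from the integrated fluorescence ratio over baseline after carbachol; higher B-score means a larger calcium signal and so more RGS4 inhibition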
Target sequence (P49798 whole entry, looked up): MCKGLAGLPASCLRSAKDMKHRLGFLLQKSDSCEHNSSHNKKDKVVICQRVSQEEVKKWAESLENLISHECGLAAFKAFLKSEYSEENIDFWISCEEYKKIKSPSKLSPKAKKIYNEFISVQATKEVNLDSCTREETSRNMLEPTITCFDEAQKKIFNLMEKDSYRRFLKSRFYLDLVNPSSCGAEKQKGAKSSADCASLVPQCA
MrgX1 allo act = positive allosteric modulators of MrgX1, primary screen, HEK293 cells, Fluo-4 calcium flux | FDSS; hits give high values | B-score at 10 µM | Mas-related G-protein coupled receptor member X1 (Homo sapiens), Q96LB2 | hit rate 0.63% among 310,000;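 active = plate-corrected calcium response at least 3 library SD above typical, normal starting fluorescence, not activating the receptor alone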;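 note: compound read alongside a low EC10 to EC30 dose of BAM8-22 agonist; peak minus trough fluorescence over baseline measured at the second addition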
Numbers without * were called inactive; i = inactive; . = no result given.

SMILES | MrgX1 antagonist | RGS4 pot | MrgX1 ag | RGS4 block | MrgX1 allo act
C/C(CCc1oc2ccc(Br)cc2c1-c1ccc(C)o1)=N/O | -6.34* | i | i | i | i
CCOC(=O)N1CCN(Cc2cc(=O)oc3cc4c(cc23)CCC4)CC1 | i | i | 33* | i | i
CC(C)NC(=O)c1cc2cc(Br)ccc2oc1=O | i | i | i | i | i
CCCOc1ccc(/C=C2/C(=O)ON=C2C)cc1OCC | i | i | i | i | i
COc1ccc(CN(C(=O)CSc2nnc(-c3c[nH]c4ccccc34)o2)c2ccc(F)cc2)cc1OC | i | -8.43* | i | i | i
O=c1c2cc(Cl)cc(Cl)c2nc2n1CCC2 | i | i | i | i | i
O=C(OC1CCCCC1=O)c1cccc(S(=O)(=O)N2CCCCC2)c1 (configuration not stated) | i | i | i | i | i
Cc1ccnc(N/C=C(\C#N)c2nc(-c3cccc(Br)c3)cs2)c1 | i | i | 36* | i | i
Nc1nc(-c2cccnc2)nn1C(=O)c1ccc(F)cc1 | . | i | . | i | .
CCOC(=O)c1cc(C#N)c(Oc2cccc(C(F)(F)F)c2)nc1-c1ccccc1 | i | -7.84* | i | i | i
Cc1ccc(C(=O)NN2CCOCC2)cc1 | -4.96* | i | i | i | i
COc1ccc(C)cc1Nc1nc(N)c2cc(OC)c(OC)cc2n1 | -4.55* | i | i | i | i
Cc1cc(C)cc(-n2c(C)cc(/C=N/NC(=O)CSc3ncccn3)c2C)c1 | i | -8.35* | i | i | i
Cc1nn(Cc2ccccc2)c(C)c1NC(=O)CSc1n[nH]c(C)c1[N+](=O)[O-] | i | i | i | i | i
CCCS(=O)(=O)c1nnnn1-c1cccc(OC)c1 | i | i | 49.9* | i | i
CCN(CC(=O)Nc1ccc(NC(C)=O)cc1)C(=O)Cc1ccc(S(=O)(=O)N2CCOCC2)s1 | i | i | i | i | i
Cc1nn(Cc2ccc(Cl)cc2)c(C)c1NC(=O)CSc1n[nH]c(C)c1[N+](=O)[O-] | -4.81* | i | i | i | i
O=C(Nc1ccc(CN2CCCCC2)cc1)c1sc2ccccc2c1Cl | i | i | i | i | i
Nc1ccc(C(=O)O)c(O)c1 | i | i | i | i | i
Cc1cccc(-c2oc3ccc(-c4ccc5c(c4)OCO5)cc3c2/C=C/c2ccc(N)cc2)c1 | i | i | i | i | i
COc1ccc(CCNC(=O)C23CN(Cc4ccccc4)CC2C(c2cccc([N+](=O)[O-])c2)=NO3)cc1 (configuration not stated) | -8.34* | i | i | i | i
CC(=O)/C(=N/Nc1ccc([N+](=O)[O-])cc1)N1CCCc2ccccc21 | i | i | i | i | i
Cn1c(=O)c(=O)n(C)c2cc(N3CCOCC3)c(NS(=O)(=O)c3ccc([N+](=O)[O-])cc3)cc21 | i | i | i | i | 13.8*
Cc1cc(C)c(-n2c(SCC(=O)N3CCOCC3)n[nH]c2=O)c(C)c1 | i | i | i | i | i
CCOC(=O)C1CCN(S(=O)(=O)c2ccc3c(c2)CC(=O)N3C)CC1 | i | i | 38.8* | i | i
SMILES | MrgX1 antagonist | RGS4 pot | MrgX1 ag | RGS4 block | MrgX1 allo act
CCCOC(=O)CCCCC1SCC(NC(=O)OC)C1NC(=O)OC (configuration not stated) | -8.14* | i | i | i | i
Cc1cc(C)nc(SCC(=O)N2CCCCC2)n1 | i | i | i | i | i
COC(=O)C1=C(C)NC(=O)C1(NC(=O)c1cccnc1)C(F)(F)F (configuration not stated) | i | i | i | i | i
COCCNC(=O)CSc1n[nH]c(=O)n1CCc1ccccc1 | i | i | i | i | i
Cc1ccc(C(C)NC(=O)c2cc3cc(Br)ccc3oc2=N)cc1 (configuration not stated) | i | -9.15* | i | i | i
CCN(CC)CCCN(C(=O)c1ccc(F)cc1)c1nc(-c2ccc(OC)cc2)cs1 | i | i | i | i | i
Cc1sc(NC(=O)c2ccco2)nc1-c1ccc2c(c1)CC(C)N2C(=O)C1CC1 (configuration not stated) | i | -7.07* | i | i | i
COc1ccc(C(=O)c2ccc(Cl)cc2)cc1 | i | i | i | i | i
Cc1ccc(OCC(=O)NNC(=S)NC(=O)c2cccs2)c(C)c1 | i | -8.96* | 34.7* | i | i
O=C(O)C1C2C=CC(O2)C1C(=O)Nc1cccc(C(F)(F)F)c1 (configuration not stated) | i | i | i | i | i
Cc1ccc(NC(=O)/C(C#N)=C/c2ccc(C)s2)c(C)c1 | -4.7* | i | i | i | i
CCCN(C(=O)CCl)C1=CCCCC1 | i | i | i | i | i
COc1ccc(OC)c(NC(=O)c2c(NC(=O)CCC(=O)O)sc3c2CCCCC3)c1 | i | i | i | i | 6.97*
CCOC(=O)C1=C(C)N=c2s/c(=C\c3ccc(C(=O)O)cc3)c(=O)n2C1c1ccc(F)cc1 (configuration not stated) | -4.81* | -7.41* | i | i | i
Cc1ccccc1NC(=O)NCc1ccccn1 | i | i | i | i | i
O=C(/C=C/c1cccs1)NC(=S)NNC(=O)c1ccccc1O | i | i | 62.6* | i | i
CN(C)c1cc[n+](CC(=O)Nc2ccc(Oc3ccccc3)cc2)cc1 | i | -9.05* | i | i | i
COc1cccc(NC(=O)c2cc3cccc(OC)c3o/c2=N\O)c1 | i | i | i | 6.13* | i
CCN(CC)c1ccc(/C=C(\C#N)c2ccccn2)cc1 | -9.07* | i | i | i | i
O=C(c1ccncc1)N1N=C(C2CCCCC2)CC1(O)C(F)(F)F (configuration not stated) | i | -7.41* | i | i | i
C=CCc1cccc(CNc2c(C)cc(C)cc2C)c1O | i | i | i | i | i
CC1CCCN(c2ccc(C(=O)NCc3ccco3)cc2[N+](=O)[O-])C1 (configuration not stated) | -6.35* | i | i | i | i
